# Scp-1 inhibitor: blocks human Scp-1 phosphatase activity. Q9GZU7. Recombinant Scp1, phosphopeptide, malachite green phosphate absorbance. inhibition, % at 20 µM. hit rate 0.88% among 340,000;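 active means inhibition above about 50% at 20 µM, limit read from the data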
#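 Test system: SCP-1 phosphatase catalytic domain, residues 76-261; measured by: colorimetric phosphate reagent with accelerator and stabiliser, absorbance at 630 nm; timing: enzyme reaction 45 min at room temperature, colour 5 min, stabilisation 30 min; also added: Phosphorylated 17-residue peptide substrate; compound dosing: one concentration, 20 µM, with 1.0% DMSO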
# SUMO1 PPI mod: modulators of human SUMO1-mediated protein-protein interactions. AID 602429. hit rate 0.33% among 360,000. SUMO1 binding to a labelled peptide, TR-FRET, 1 h. inhibition, % at 20 µM. P63165; in the data active means inhibition above about 37%
# DNMT1 inh: inhibitors of human DNMT1. P26358. DNMT1 molecular beacon, Hinp1I cleavage, fluorescence. inhibition (reported as % activation of signal), % at 10 µM. hit rate 0.83% among 360,000. AID 588458; in the data active means inhibition above about 50%
# LMPTP inh: LMPTP (human) inhibition; P24666; recombinant LMPTP-A, OMFP fluorogenic substrate, fluorescence intensity; inhibition, % at 20 µM; hit rate 0.22% among 360,000;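 active means compounds that cut the enzyme signal by at least half of the control window in the single-dose screen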
#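 Test system: LMPTP-A phosphatase enzyme; input: 0.625 nM LMPTP-A final; reagent: OMFP substrate, 400 µM final; compound dosing: 20 µM single dose, 3% DMSO; incubation: 50 min dark incubation at room temperature; measured by: endpoint fluorescence intensity from OMFP dephosphorylation; measure: % inhibition relative to no-enzyme and uninhibited control wells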
# STEP inh: blocks human striatal-enriched tyrosine phosphatase; hit rate 0.25% among 360,000; AID 588621; inhibition, % at 20 µM; recombinant STEP, OMFP fluorogenic substrate, fluorescence;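 active means inhibition at 20 µM, scaled per plate between control wells, above about 37%, limit read from the data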
# Target sequence (P54829 whole entry, looked up): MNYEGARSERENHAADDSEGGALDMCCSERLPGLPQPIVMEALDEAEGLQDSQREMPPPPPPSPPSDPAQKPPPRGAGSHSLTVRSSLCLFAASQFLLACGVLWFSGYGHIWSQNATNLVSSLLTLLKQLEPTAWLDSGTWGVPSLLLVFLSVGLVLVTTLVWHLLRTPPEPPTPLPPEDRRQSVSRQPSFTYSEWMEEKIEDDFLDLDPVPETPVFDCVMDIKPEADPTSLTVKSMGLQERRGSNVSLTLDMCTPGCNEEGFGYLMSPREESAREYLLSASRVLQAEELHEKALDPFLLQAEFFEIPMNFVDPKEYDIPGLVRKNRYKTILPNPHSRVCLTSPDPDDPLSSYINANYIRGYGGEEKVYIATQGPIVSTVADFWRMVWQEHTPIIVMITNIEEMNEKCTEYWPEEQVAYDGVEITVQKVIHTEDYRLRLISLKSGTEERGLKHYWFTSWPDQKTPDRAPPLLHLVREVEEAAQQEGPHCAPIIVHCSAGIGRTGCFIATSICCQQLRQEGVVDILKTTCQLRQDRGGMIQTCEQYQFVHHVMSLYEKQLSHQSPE
#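 material = STEP tyrosine phosphatase | reagent = fluorogenic phosphatase substrate OMFP at 25 µM final | doses = single compound dose of 20 µM, 1% DMSO final | schedule = 20 min reaction, room temperature, in the dark | measured by = fluorescence, 480/540 nm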
# Scp-1 conf: confirmation of human Scp-1 phosphatase inhibitors. shares compounds with Scp-1 inhibitor. recombinant SCP-1 catalytic domain, phosphate release, malachite green absorbance. inhibition, % at 20 µM. hit rate 61% among 2,500
# Scp-1 MG ctr: colorimetric interference in Scp-1 counter-screen; 2,500 tested, under 10 active; shares compounds with Scp-1 inhibitor; Colorimetric interference counterscreen, malachite green absorbance 630 nm; AID 540313; apparent inhibition (interference), % at 20 µM;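 further: compounds added after enzyme reaction finished so only phosphate colour detection is probed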
# Scp1 DSF: binds human Scp-1, shifting its melting temperature. shares compounds with Scp-1 inhibitor. thermal shift relative to vanadate control, % at 40 µM. Recombinant SCP1, Sypro Orange thermal shift Tm. hit rate 25% among 1,500;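 active means substances whose mean melting-temperature shift, as a percentage of the reference inhibitor's shift, reaches about 5.3%, limit read from the data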
# A number is an active result; - = inactive; . = no result shown. This is a sample that favours compounds with a hit; in the whole collection about 1.8% have one here.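 How the source made its calls, unless noted: active means inhibition of at least 30% at 20 µM; inactive means the rest.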
SMILES,Scp-1 inhibitor,SUMO1 PPI mod,DNMT1 inh,LMPTP inh,STEP inh,Scp-1 conf,Scp-1 MG ctr,Scp1 DSF
Cc1ccccc1/C=C/c1cccc[n+]1C,93,-,-,-,-,-,-,.
CC[N+]1(CC(O)COC2CC(C)CC(C)(C)C2)CCOCC1 (configuration not stated),105,-,-,-,-,91,-,-
Cc1cc(C)c(CN2CCN(Cc3ccc(C)o3)C(CCO)C2)c(-n2cccn2)c1 (configuration not stated),-,-,-,-,-,.,.,.
CC(C)OC(=O)CSc1nc(-c2ccc(F)cc2)nc2ccc(F)cc12,-,-,-,-,-,.,.,.
C(=C\c1ccccc1)/CN1CCN(Cc2nc(Cc3ccccc3)no2)CC1,53,-,-,-,-,-,-,.
CCN(CC(=O)Nc1ccccc1C(F)(F)F)C(=O)Cc1ccc2c(c1)CCC2,-,-,-,-,-,.,.,.
O=C(/C=C/c1ccc(Cl)c([N+](=O)[O-])c1)Nc1ccc(NC(=O)c2ccco2)cc1,-,-,-,-,-,.,.,.
C[C@H](CO)N1C[C@H](C)[C@@H](CN(C)C(=O)Nc2ccc(C(F)(F)F)cc2)Oc2ccc(NC(=O)C3CC3)cc2C1=O,56,-,-,-,-,-,-,.
CC(=O)Oc1ccc2ccc3ccc(C(C)=O)cc3c2c1,-,-,-,-,-,.,.,.
O=C(CN1c2cccc3cccc(c23)S1(=O)=O)Nc1ccc(F)c(F)c1F,-,-,-,-,-,.,.,.
COc1ccc(OCCC(=O)OCC(=O)NCc2ccco2)cc1,86,-,-,-,-,72,-,-
COc1ccccc1NC(=O)c1cc(C(=O)Nc2ccccc2OC)n(C)n1,-,-,-,-,-,.,.,.
COCCn1c(=NC(=O)c2cccs2)sc2cc(NC(C)=O)ccc21,-,-,-,-,-,.,.,.
NS(=O)(=O)c1ccc(CCNC(=O)Cc2ccc(S(=O)(=O)N3CCCC3)s2)cc1,75.7,-,-,-,-,74.0,-,-
Cc1nc(SCC(=O)Nc2c(C)nn(C)c2C)c2cnn(-c3ccccc3)c2n1,-,-,-,-,-,.,.,.
COc1cc(N)c(C(=O)c2nccc3cc(OC)c(OC)cc23)cc1OC,-,-,-,-,-,.,.,.
C[N+]1=C(/C=C/Nc2ccccc2Cl)C(C)(C)c2ccccc21,99,-,-,-,-,79,-,-
CCCCOC(=O)c1cc(-c2ccc(/C=N/n3cnnc3)o2)ccc1Cl,91,-,-,-,-,-,-,.
CCOC(=O)C1CCCN(C(=O)c2ccc(CS(=O)(=O)c3ccc(C)cc3)o2)C1 (configuration not stated),57.4,-,-,-,-,55.4,-,-
COc1ccc(CCNC(=O)c2cc(-c3ccco3)nc3ccccc23)cc1,87,.,.,.,.,73,-,-
COc1ccccc1NC(=O)CCCC(=O)OCC(F)(F)C(F)F,-,-,-,-,-,.,.,.
CCN(CC)S(=O)(=O)c1cccc(C(=O)Nc2ccc(S(=O)(=O)NC3=NCCCCC3)cc2)c1,56,-,-,-,-,-,-,.
CC(=O)Nc1ccc(OC(F)(F)C(F)F)c(NC(C)=O)c1,-,-,-,-,-,.,.,.
COc1cc(/C=N/NC(=O)c2ccncc2)ccc1OCC(=O)Nc1ccccc1,-,-,-,-,-,.,.,.
COc1ccccc1-c1csc(C(O)c2cccc(Cl)c2)n1 (configuration not stated),.,-,-,-,-,.,.,.
COC(=O)c1ccc(C)c(NC(=O)CSc2sc3c(O)cc(=O)[nH]c3c2C#N)c1,68,-,-,-,-,53,-,12
Nc1c(-c2ccc(F)cc2)nc2ncccn12,.,-,.,-,.,.,.,.
O=C(CSc1ccc(-c2ccccc2)nn1)N1CCCc2ccccc21,58,-,-,-,-,-,-,.
O=C(Nc1ccccc1F)c1cc(-c2ccco2)nc2ccccc12,68,-,-,-,-,51,-,-
COc1cc(/C=C(/C#N)C(=O)Nc2ccccc2)ccc1OCc1ccc(C(=O)O)cc1,82,-,-,-,-,58,-,-
